# Data taken from ChEMBL document CHEMBL4715682, “Potent trifluoromethoxy, trifluoromethylsulfonyl, trifluoromethylthio and pentafluorosulfanyl containing (1,3,4-oxadiazol-2-yl)benzamides against drug-resistant Gram-positive bacteria” (RSC Med Chem, 2020).
# The source made the active and inactive calls. No cut-off for these calls is given here.
# Experiments:
# Staphylococcus aureus [1] = test: Antibacterial activity against methicillin-resistant Staphylococcus aureus NRS387 assessed as inhibition of visible bacterial growth incubated for 18 to 20 hrs by CLSI method; type: functional; conditions: time 18-20 hrs
# Outline: (§1)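 CLSI broth microdilution. Strains grown aerobically overnight on tryptic soy agar at 37 °C, adjusted to 0.5 McFarland and diluted in cation-adjusted Mueller–Hinton broth to about 5×10^5 CFU/mL. Compounds and control drugs serially diluted across the plate. Incubated aerobically at 37 °C for 18-20 h. MIC is the lowest concentration with no visible growth.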
# Staphylococcus aureus [2] = test: Antibacterial activity against methicillin-resistant Staphylococcus aureus NRS382 assessed as inhibition of visible bacterial growth incubated for 18 to 20 hrs by CLSI method; type: functional; conditions: time 18-20 hrs; outline: as §1
# Staphylococcus aureus [3] = test: Antibacterial activity against methicillin-resistant Staphylococcus aureus NRS484 assessed as inhibition of visible bacterial growth incubated for 18 to 20 hrs by CLSI method; type: functional; conditions: time 18-20 hrs; outline: as §1
# Enterococcus faecalis [4] = test: Antibacterial activity against vancomycin- resistant Enterococcus faecalis ATCC 700221 assessed as inhibition of visible bacterial growth incubated for 18 to 20 hrs by CLSI method; type: functional; conditions: time 18-20 hrs; outline: as §1
# Streptococcus pneumoniae [5] = test: Antibacterial activity against […] Streptococcus pneumoniae ATCC 700677 assessed as inhibition of visible bacterial growth incubated for 18 to 20 hrs by CLSI method; type: functional; conditions: time 18-20 hrs; outline: as §1
# Staphylococcus aureus [6] = test: Antibacterial activity against methicillin-resistant Staphylococcus aureus NRS384 assessed as inhibition of visible bacterial growth incubated for 18 to 20 hrs by CLSI method; type: functional; conditions: time 18-20 hrs; outline: as §1
# Staphylococcus aureus [7] = test: Antibacterial activity against methicillin-resistant Staphylococcus aureus NRS383 assessed as inhibition of visible bacterial growth incubated for 18 to 20 hrs by CLSI method; type: functional; conditions: time 18-20 hrs; outline: as §1
# Staphylococcus aureus [8] = test: Synergistic antibacterial activity against methicillin-resistant Staphylococcus aureus ATCC 33592 assessed as fractional inhibitory concentration index in presence of Vancomycin; type: functional
# Staphylococcus aureus [9] = test: Antibacterial activity against methicillin-sensitive Staphylococcus aureus NRS 107 assessed as inhibition of visible bacterial growth incubated for 18 to 20 hrs by CLSI method; type: functional; conditions: time 18-20 hrs; outline: as §1
# Acinetobacter baumannii = test: Antibacterial activity against Acinetobacter baumannii ATCC 19606 RW4 assessed as inhibition of visible bacterial growth at 16 ug/ml incubated for 18 to 20 hrs by CLSI method; type: functional, organism-based; conditions: ATCC 19606 = CIP 70.34 = JCM 6841 RW4, dose 16.0 µg/ml, time 18-20 hrs; outline: as §1
# [10] = system: Staphylococcus epidermidis; test: Antibacterial activity against Staphylococcus epidermidis NRS101 assessed as inhibition of visible bacterial growth incubated for 18 to 20 hrs by CLSI method; type: functional; conditions: time 18-20 hrs
# Outline: (§2)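 Broth microdilution per CLSI. Strains grown aerobically overnight on TSA at 37 °C, suspended to 0.5 McFarland, diluted in CAMHB to about 5×10^5 CFU/mL. Agents serially diluted across plate; aerobic incubation 37 °C for 18-20 h. MIC = lowest concentration completely preventing visible growth.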
# Staphylococcus aureus [11] = test: Antibacterial activity against methicillin-sensitive Staphylococcus aureus ATCC 6538 assessed as inhibition of visible bacterial growth incubated for 18 to 20 hrs by CLSI method; type: functional; conditions: time 18-20 hrs; outline: as §1
# Staphylococcus aureus [12] = test: Synergistic antibacterial activity against methicillin-resistant Staphylococcus aureus ATCC 33592 assessed as fractional inhibitory concentration index in presence of linezolid by checkerboard assay; type: functional
# Streptococcus pneumoniae [13] = test: Antibacterial activity against cephalosporin-resistant Streptococcus pneumoniae ATCC 51916 assessed as inhibition of visible bacterial growth incubated for 18 to 20 hrs by CLSI method; type: functional; conditions: time 18-20 hrs; outline: as §1
# Staphylococcus aureus [14] = test: Antibacterial activity against vancomycin-resistant Staphylococcus aureus 12 assessed as inhibition of visible bacterial growth incubated for 18 to 20 hrs by CLSI method; type: functional; conditions: time 18-20 hrs; outline: as §1
# Staphylococcus aureus [15] = test: Antibacterial activity against methicillin-resistant Staphylococcus aureus NRS483 assessed as inhibition of visible bacterial growth incubated for 18 to 20 hrs by CLSI method; type: functional; conditions: time 18-20 hrs; outline: as §1
# Staphylococcus aureus [16] = test: Synergistic antibacterial activity against methicillin-resistant Staphylococcus aureus ATCC 33592 assessed as fractional inhibitory concentration index in presence of methicillin by checkerboard assay; type: functional
# Listeria monocytogenes = test: Antibacterial activity against Listeria monocytogenes ATCC 19111 assessed as inhibition of visible bacterial growth incubated for 18 to 20 hrs by CLSI method; type: functional; conditions: time 18-20 hrs; outline: as §2
# Staphylococcus aureus [17] = test: Synergistic antibacterial activity against methicillin-resistant Staphylococcus aureus ATCC 33592 assessed as fractional inhibitory concentration index in presence of daptomycin by checkerboard assay; type: functional
# [18] = Hemolytic activity in human RBC at 128 ug/ml incubated for 60 mins relative to control; type: ADME, cell-based, Erythrocyte; conditions: red blood cells (erythrocytes), dose 128 µg/ml, read-out: Activity
# Outline: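 Single-donor human erythrocytes as a 5% v/v suspension in PBS. Compounds serially diluted in PBS, in triplicate, and incubated with RBCs at 37 °C for 60 min. PBS served as the negative control and Triton-X as the positive control. Samples spun at 4,000 rpm for 5 min and supernatant absorbance read at 540 nm. Percent hemolysis = 100×(sample−negative)/(positive−negative).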
# Staphylococcus aureus [19] = test: Bactericidal activity against methicillin-resistant Staphylococcus aureus ATCC 33592 assessed as reduction in bacterial growth incubated for 18 hrs by CLSI method; type: functional
# Caco-2 = test: Cytotoxicity against human Caco2 cells assessed as reduction in cell viability at 64 ug/ml incubated for 2 hrs by MTS assay; type: cell-based; conditions: caco-2, 2 h, dose 64 µg/ml
# Enterococcus faecalis [20] = test: Antibacterial activity against vancomycin- resistant Enterococcus faecalis ATCC 51299 assessed as inhibition of visible bacterial growth incubated for 18 to 20 hrs by CLSI method; type: functional; conditions: time 18-20 hrs; outline: as §1
# Escherichia coli = test: Antibacterial activity against Escherichia coli ATCC 25404 assessed as inhibition of visible bacterial growth at 16 ug/ml incubated for 18 to 20 hrs by CLSI method; type: functional, organism-based; conditions: B ATCC 25404, dose 16.0 µg/ml, time 18-20 hrs; outline: as §1
# Staphylococcus aureus [21] = test: Antibacterial activity against vancomycin-resistant Staphylococcus aureus 10 assessed as inhibition of visible bacterial growth incubated for 18 to 20 hrs by CLSI method; type: functional; conditions: time 18-20 hrs; outline: as §1
# Pseudomonas aeruginosa = test: Antibacterial activity against Pseudomonas aeruginosa ATCC 27853 assessed as inhibition of visible bacterial growth at 16 ug/ml incubated for 18 to 20 hrs by CLSI method; type: functional, organism-based; conditions: dose 16.0 µg/ml, time 18-20 hrs; outline: as §1
# Staphylococcus aureus [22] = test: Antibacterial activity against methicillin-resistant Staphylococcus aureus NRS 119 assessed as inhibition of visible bacterial growth incubated for 18 to 20 hrs by CLSI method; type: functional; conditions: time 18-20 hrs; outline: as §1
# Staphylococcus aureus [23] = test: Antibacterial activity against methicillin-resistant Staphylococcus aureus NRS123 assessed as inhibition of visible bacterial growth incubated for 18 to 20 hrs by CLSI method; type: functional; conditions: time 18-20 hrs; outline: as §1
# J774 = test: Cytotoxicity against mouse J774 cells assessed as reduction in cell viability at 32 ug/ml incubated for 24 hrs by MTS assay; type: cell-based; conditions: j774, 24 h, dose 32 µg/ml
# Staphylococcus aureus [24] = test: Antibacterial activity against methicillin-resistant Staphylococcus aureus NRS386 assessed as inhibition of visible bacterial growth incubated for 18 to 20 hrs by CLSI method; type: functional; conditions: time 18-20 hrs; outline: as §1
# Staphylococcus aureus [25] = test: Antibacterial activity against Staphylococcus aureus ATCC 25923 assessed as inhibition of visible bacterial growth incubated for 18 to 20 hrs by CLSI method; type: functional; conditions: time 18-20 hrs; outline: as §1
# Staphylococcus aureus [26] = test: Antibacterial activity against methicillin-resistant Staphylococcus aureus NRS385 assessed as inhibition of visible bacterial growth incubated for 18 to 20 hrs by CLSI method; type: functional; conditions: time 18-20 hrs; outline: as §1
# Staphylococcus aureus [27] = test: Antibacterial activity against methicillin-resistant Staphylococcus aureus ATCC 33592 assessed as reduction in bacterial count at 3 x MIC incubated upto 24 hrs by time kill analysis; type: functional; conditions: time hrs <=24
# Outline: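 Time-kill assay. […] Samples taken at 0, 2, 4, 8, 12 and 24 h, serially diluted in PBS and plated on tryptic soy agar. Viable CFU/mL counted after 18-20 h at 37 °C.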
# Staphylococcus aureus [28] = test: Antibacterial activity against methicillin-resistant Staphylococcus aureus ATCC 33592 assessed as inhibition of visible bacterial growth incubated for 18 to 20 hrs by CLSI method; type: functional; conditions: time 18-20 hrs; outline: as §1
smiles,measurement,setting,value
O=C(Nc1nnc(-c2cccs2)o1)c1ccc(S(F)(F)(F)(F)F)cc1,MIC,Staphylococcus aureus [1],0.25 µg/mL
same,MIC,Staphylococcus aureus [2],0.5 µg/mL
same,MIC,Staphylococcus aureus [3],0.5 µg/mL
same,MIC,Enterococcus faecalis [4],2 µg/mL
same,MIC,Streptococcus pneumoniae [5],0.125 µg/mL
same,MIC,Staphylococcus aureus [6],0.5 µg/mL
same,MIC,Staphylococcus aureus [7],1 µg/mL
same,fractional inhibitory concentration index (FICI),Staphylococcus aureus [8],1
same,MIC,Staphylococcus aureus [9],0.125 µg/mL
same,inhibition,Acinetobacter baumannii,inactive
same,MIC,[10],0.06 µg/mL
same,MIC,Staphylococcus aureus [11],0.5 µg/mL
same,fractional inhibitory concentration index (FICI),Staphylococcus aureus [12],1.5
same,MIC,Streptococcus pneumoniae [13],0.25 µg/mL
same,MIC,Staphylococcus aureus [14],0.125 µg/mL
same,MIC,Staphylococcus aureus [15],0.25 µg/mL
same,fractional inhibitory concentration index (FICI),Staphylococcus aureus [16],0.5
same,MIC,Listeria monocytogenes,0.125 µg/mL
same,fractional inhibitory concentration index (FICI),Staphylococcus aureus [17],0.75
same,"hemolysis at 1 h, 128 ug/ml",[18],9%
same,MBC,Staphylococcus aureus [19],1 µg/mL
same,Activity,Caco-2,Non-Toxic
same,MIC,Enterococcus faecalis [20],2 µg/mL
same,inhibition,Escherichia coli,inactive
same,MIC,Staphylococcus aureus [21],0.25 µg/mL
same,inhibition,Pseudomonas aeruginosa,inactive
same,MIC,Staphylococcus aureus [22],0.06 µg/mL
same,MIC,Staphylococcus aureus [23],0.25 µg/mL
same,Activity,J774,Non-Toxic
same,MIC,Staphylococcus aureus [24],0.125 µg/mL
same,MIC,Staphylococcus aureus [25],0.25 µg/mL
same,MIC,Staphylococcus aureus [26],0.5 µg/mL
same,Activity,Staphylococcus aureus [27],3.96 log10CFU/ml
same,MIC,Staphylococcus aureus [28],0.5 µg/mL
